Reference: ChEMBL document CHEMBL1152621, “Synthesis and discovery of pyrazole-5-carbohydrazide N-glycosides as inducer of autophagy in A549 lung cancer cells” (Bioorg Med Chem, 2009)
Active and inactive are the calls of the source. The rule behind the calls is not given here.

Key:
[1] = test system: A549; assay: Growth inhibition of human A549 cells after 48 hrs by sulforhodamine B assay; type: functional, cell-based; conditions: A549, 48 h
Summary of the method: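 A549 (RPMI 1640, 10% bovine calf serum, seeded 6250/cm2) exposed 24 h after seeding to compound at 10, 20 or 40 µM, 0.1% DMSO control, for 24 or 48 h. TCA fixation 1 h at 4 °C, 0.4% SRB in 1% acetic acid, dye dissolved in 10 mM Tris base pH 10.5, OD 510 nm; mean ± SE, n = 3.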

[2] = test system: A549; assay: Induction of necrosis in human A549 cells at 40 uM after 48 hrs assessed as increase in LDH release; type: cell-based; conditions: a549, 48 h
Summary of the method: (§1)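 A549 treated 48 h at 20 or 40 µM, 0.1% DMSO control; culture medium collected and LDH release measured with a commercial lactate dehydrogenase kit; mean ± SE, n = 3.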

[3] = test system: A549; assay: Effect on cell morphology in human A549 cells assessed as induction of vacuolization at 40 uM after 48 hrs by phase contrast microscopy; type: functional, cell-based
Summary of the method: (§2)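 A549 in RPMI 1640 with 10% bovine calf serum, 80 U/ml gentamicin, 37 °C, 5% CO2; seeded at 6250/cm2. Treated with compound or left untreated for 24 or 48 h. Morphology (vacuoles, cell number) photographed at 400× under inverted phase contrast microscope.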

[4] = test system: A549; assay: Induction of autophagy in human A549 cells assessed as decrease in p62 protein level at 40 uM after 48 hrs by Western blot; type: functional, cell-based
Summary of the method: (§3)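 A549 treated 24 or 48 h at 20 or 40 µM. Lysis in 0.5% SDS/Tris pH 7.5 buffer with protease inhibitors; Bradford protein; 15% SDS-PAGE, PVDF, milk block; anti-LC3b, anti-p62, anti-β-actin overnight 4 °C, HRP secondaries, chemiluminescence on X-ray film. Levels normalized to β-actin, expressed as percent of control.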

[5] = test system: A549; assay: Induction of autophagy in human A549 cells assessed as decrease in p62 protein level at 40 uM after 24 hrs by Western blot; type: functional, cell-based; summary of the method: as §3
[6] = test system: A549; assay: Effect on cell morphology in human A549 cells assessed as decrease in cell number at 40 uM after 48 hrs by phase contrast microscopy; type: functional, cell-based; summary of the method: as §2
[7] = test system: A549; assay: Induction of autophagy in human A549 cells assessed as increase in LC3-II protein level at 40 uM after 24 hrs by Western blot; type: functional, cell-based; summary of the method: as §3
[8] = test system: A549; assay: Induction of autophagy in human A549 cells assessed as increase in LC3-II protein level at 40 uM after 48 hrs by Western blot; type: functional, cell-based; summary of the method: as §3
[9] = test system: A549; assay: Effect on cell morphology in human A549 cells assessed as decrease in cell number at 40 uM after 24 hrs by phase contrast microscopy; type: functional, cell-based; summary of the method: as §2
[10] = test system: A549; assay: Effect on cell morphology in human A549 cells assessed as induction of vacuolization at 40 uM after 24 hrs by phase contrast microscopy; type: functional, cell-based; summary of the method: as §2
[11] = test system: A549; assay: Effect on cell morphology in human A549 cells assessed as decrease in cell number at 20 uM after 48 hrs by phase contrast microscopy; type: functional, cell-based; summary of the method: as §2
[12] = test system: A549; assay: Induction of necrosis in human A549 cells at 20 uM after 48 hrs assessed as increase in LDH release; type: cell-based; conditions: a549, 48 h; summary of the method: as §1
[13] = test system: A549; assay: Effect on cell morphology in human A549 cells assessed as induction of vacuolization at 20 uM after 24 hrs by phase contrast microscopy; type: functional, cell-based; summary of the method: as §2
[14] = test system: A549; assay: Effect on cell morphology in human A549 cells assessed as decrease in cell number at 20 uM after 24 hrs by phase contrast microscopy; type: functional, cell-based; summary of the method: as §2
[15] = test system: A549; assay: Induction of autophagy in human A549 cells assessed as increase in LC3-II protein level at 20 uM after 24 hrs by Western blot; type: functional, cell-based; summary of the method: as §3
[16] = test system: A549; assay: Induction of autophagy in human A549 cells assessed as decrease in p62 protein level at 20 uM after 48 hrs by Western blot; type: functional, cell-based; summary of the method: as §3
[17] = test system: A549; assay: Induction of autophagy in human A549 cells assessed as decrease in p62 protein level at 20 uM after 24 hrs by Western blot; type: functional, cell-based; summary of the method: as §3
[18] = test system: A549; assay: Induction of autophagy in human A549 cells assessed as increase in LC3-II protein level at 20 uM after 48 hrs by Western blot; type: functional, cell-based; summary of the method: as §3

SMILES	IC50 [1] [µM]	Activity [2]	Activity [3]	Activity [4]	Activity [5]	Activity [6]	Activity [7]	Activity [8]	Activity [9]	Activity [10]	further results
COc1ccc(-c2cc(C(=O)NN[C@@H]3O[C@H](CO)[C@@H](O)[C@H](O)[C@H]3O)n(Cc3ccc(C(C)(C)C)cc3)n2)cc1	38.9	Non-toxic	Active								
COc1ccc(-c2cc(C(=O)NN[C@@H]3OC[C@@H](O)[C@H](O)[C@H]3O)n(Cc3ccc(C(C)(C)C)cc3)n2)cc1	24.9	Non-toxic	Active								
O=C(NN[C@@H]1O[C@H](CO)[C@@H](O)[C@H](O)[C@H]1O)c1cc(-c2ccc(Cl)cc2)nn1Cc1ccc(Cl)nc1	35	Non-toxic	Active								
O=C(NN[C@@H]1O[C@H](CO)[C@@H](O)[C@H](O)[C@H]1O)c1cc(-c2ccc(Cl)cc2)nn1Cc1ccccc1	31.8	Non-toxic									
CC(C)(C)c1ccc(Cn2nc(-c3ccccc3)cc2C(=O)NN[C@@H]2O[C@H](CO)[C@@H](O)[C@H](O)[C@H]2O)cc1	21.6	Non-toxic		Active	Active	Active	inactive	Active	Active	Active	
CC(C)(C)c1ccc(Cn2nc(-c3ccccc3)cc2C(=O)NN[C@@H]2OC[C@@H](O)[C@H](O)[C@H]2O)cc1	15.2	Non-toxic		Active	Active	Active	inactive	Active	Active	Active	
CC(C)(C)c1ccc(Cn2nc(-c3ccc(Cl)cc3)cc2C(=O)NN[C@@H]2O[C@H](CO)[C@@H](O)[C@H](O)[C@H]2O)cc1	26.6	Non-toxic		Active	Active	Active	inactive	Active	Active	Active	
CC(C)(C)c1ccc(Cn2nc(-c3ccc(Cl)cc3)cc2C(=O)NN[C@@H]2OC[C@@H](O)[C@H](O)[C@H]2O)cc1	13.9	Toxic									Activity [11]: Active; Activity [12]: Non-toxic; Activity [13]: Active; Activity [14]: Active; Activity [15]: inactive; Activity [16]: Active; Activity [17]: Active; Activity [18]: Active
